Source: ChEMBL document CHEMBL1145092, “Soft antimicrobial agents: synthesis and activity of labile environmentally friendly long chain quaternary ammonium compounds” (J Med Chem, 2003)

Columns and labels:
Human alphaherpesvirus 1 [1] = assay: Tested for antiviral activity against HSV-1 at a concentration of 100 ug/mL after 2 hr of treatment at 37 degrees C; format: functional, herpes simplex virus
Procedure, shortened: (§1)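 HSV-1 strain MacIntyre stock (10^6.5–10^7.5 TCID50/100 µL) was mixed 1:1 with twofold compound dilutions made in RPMI-1640 with 2% FBS from a 1 mg/mL HBSS stock; concentrations are final. Mixtures were held 2 h at 37 °C, then diluted 10-fold to stop. Residual titer was measured on Vero monolayers by 10-fold dilutions in quadruplicate wells, scoring CPE daily for 5 days at 37 °C and 5% CO2. Titers were calculated by Reed–Muench as log10 TCID50/0.1 mL, mean of three, against a virus-plus-medium control.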

[2] = (§2) Half life (t1/2) was determined; format: ADME
Procedure, shortened: (§3)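 Hydrolytic stability: compound from a 0.1 mg/mL ethanol stock was spiked into 10 mM phosphate buffer, pH 6, and held at 60 °C (±0.2 °C). Periodic HPLC or LC-MS/MS analysis was run, and k_obs came from linear regression of peak integration (n = 3). Selected compounds were also tested in diluted (1:4) agar at 37 °C.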

Human alphaherpesvirus 1 [3] = assay: Tested for antiviral activity against HSV-1 at a concentration of 25 ug/mL after 2 hr of treatment at 37 degrees C; format: functional, herpes simplex virus; procedure, shortened: as §1
Enterococcus faecalis [4] = assay: Minimum concentration required to inhibit Enterococcus faecalis ATCC 29212; format: functional
Procedure, shortened: (§4)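 Broth doubling-dilution MIC in Mueller Hinton broth against ATCC quality-control strains, incubated 24 h at 37 °C in ambient air. Poorly water-soluble compounds were dissolved in minimal DMSO. Values are in µg/mL.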

Staphylococcus aureus [5] = assay: Tested for antibacterial activity against Staphylococcus aureus; format: functional
Staphylococcus aureus [6] = assay: Minimum concentration required to inhibit Staphylococcus aureus ATCC 25923; format: functional; procedure, shortened: as §4
Human alphaherpesvirus 1 [7] = assay: Tested for antiviral activity against HSV-1 at a concentration of 12.5 ug/mL after 2 hr of treatment at 37 degrees C; format: functional, herpes simplex virus; procedure, shortened: as §1
Pseudomonas aeruginosa = assay: Minimum concentration required to inhibit Pseudomonas aeruginosa ATCC 27853; format: functional; procedure, shortened: as §4
Escherichia coli = assay: Minimum concentration required to inhibit Escherichia coli ATCC 25922; format: functional; procedure, shortened: as §4
Human alphaherpesvirus 1 [8] = assay: Tested for antiviral activity against HSV-1 at a concentration of 50 ug/mL after 2 hr of treatment at 37 degrees C; format: functional, herpes simplex virus; procedure, shortened: as §1
[9] = as §2; format: functional; procedure, shortened: as §3
Enterococcus faecalis [10] = assay: Minimum concentration required to inhibit enterococcus faecalis ATCC 29212; format: functional; procedure, shortened: as §4
Human alphaherpesvirus 1 [11] = assay: Tested for antiviral activity against HSV-1 at a concentration of 6.25 ug/mL after 2 hr of treatment at 37 degrees C; format: functional, herpes simplex virus; procedure, shortened: as §1

| Log t1/2 [2] | MIC (Enterococcus faecalis [4]) | Log 1/MIC (Staphylococcus aureus [5]) | MIC (Staphylococcus aureus [6]) | MIC (Pseudomonas aeruginosa) | MIC (Escherichia coli) | MIC (Enterococcus faecalis [10]) | SMILES | Log TCID50 (Human alphaherpesvirus 1 [1]) | Log TCID50 (Human alphaherpesvirus 1 [3]) | MLC (Enterococcus faecalis [4]) | MLC (Staphylococcus aureus [6]) | Log TCID50 (Human alphaherpesvirus 1 [7]) | MLC (Pseudomonas aeruginosa) | MLC (Escherichia coli) | Log TCID50 (Human alphaherpesvirus 1 [8]) | Log t1/2 [9] | Log TCID50 (Human alphaherpesvirus 1 [11]) |
| --- | --- | --- | --- | --- | --- | --- | --- | --- | --- | --- | --- | --- | --- | --- | --- | --- | --- |
| 0.92 | 4 mg/L | -0.6 | 4 mg/L | 125 mg/L | 125 mg/L |  | CCCCCCCCCCCCNC(=O)C[n+]1ccccc1 | 1.5 | 5.4 | 8 mg/L | 4 mg/L | 6.57 | 125 mg/L | 125 mg/L | 1.5 |  |  |
|  | 10 mg/L | -1.51 | 50 mg/L | 3200 mg/L | 100 mg/L |  | CCCCCCCCCCCC(=O)OC[n+]1ccccc1.[Cl-] |  |  | 200 mg/L | 50 mg/L |  | 3200 mg/L | 400 mg/L |  | 0.31 |  |
| 1.1 |  | 0 | 1 mg/L | 250 mg/L | 32 mg/L | 8 mg/L | CCCCCCCCCCCCCCCC(=O)OCC[n+]1ccccc1.[Br-] |  |  | 8 mg/L | 1 mg/L |  | 1000 mg/L | 32 mg/L |  |  |  |
| 0.33 | 2 mg/L | -0.9 | < 6.25 mg/L | 200 mg/L | 25 mg/L |  | CCCCCCCCCCCC(=O)OCC[n+]1ccccc1.[Br-] | 1.63 | 6.73 | 100 mg/L | 50 mg/L | 6.8 | 200 mg/L | 100 mg/L | 6.73 |  | 7.03 |
| 0.27 | 4 mg/L | -0.3 | 2 mg/L | 500 mg/L | 125 mg/L |  | CCCCCCCCCCCC(=O)OCC[N+](CCCC)(CCCC)CCCC | 0.5 | 6.63 | 16 mg/L | 8 mg/L | 7 | 1000 mg/L | 125 mg/L | 6 |  | 7 |
|  | 7.5 mg/L |  | 2 mg/L | 250 mg/L | 60 mg/L |  | CCCCCCCCCCCCCCCC(=O)NCC[n+]1ccccc1.[Cl-] | 0.8 | 2.9 |  |  | 6.07 |  |  | 0.9 |  | 6.47 |
| 0.9 | 8 mg/L | 0 | 1 mg/L | 250 mg/L | 500 mg/L |  | CCCCCCCCCCCCCCCCCC(=O)OCC[n+]1ccccc1.[Br-] | 1.3 | 2.9 | 8 mg/L | 2 mg/L | 6.1 | 250 mg/L | 500 mg/L | 1.63 |  | 6.9 |
